Results: ChEMBL document CHEMBL3244380, “Preparation and antitumor activity of 1-aryl-3,3-dimethyltriazene derivatives” (1977)

Columns and labels:
Type in all cases: functional
Conditions in all cases: TLX-5, ip, 72 h, route intraperitoneal
[1] = Antitumor activity against mouse TLX5 cells allografted in CBA/LAC mouse assessed as increase in life span at 40 mg/kg, ip from day 3 to 7 from tumor inoculation relative to control
Method in brief: (§1)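 TLX5 lymphoma cells implanted subcutaneously in the inguinal region of female CBA/LAC mice. Drug given as a freshly made solution in acetone–arachis oil 10/90 (v:v), intraperitoneally once daily from day 3 to 7 after tumour inoculation. Five animals per dose level, ten controls. Read-out was %ILS over controls, with analysis of variance used for significance.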

[2] = Antitumor activity against mouse TLX5 cells allografted in CBA/LAC mouse assessed as increase in life span at 20 mg/kg, ip from day 3 to 7 from tumor inoculation relative to control; method in brief: as §1
[3] = Antitumor activity against mouse TLX5 cells allografted in CBA/LAC mouse assessed as increase in life span at 80 mg/kg, ip from day 3 to 7 from tumor inoculation relative to control; method in brief: as §1
[4] = Antitumor activity against mouse TLX5 cells allografted in CBA/LAC mouse assessed as increase in life span at 160 mg/kg, ip from day 3 to 7 from tumor inoculation relative to control; method in brief: as §1
[5] = Antitumor activity against mouse TLX5 cells allografted in CBA/LAC mouse assessed as increase in life span at 10 mg/kg, ip from day 3 to 7 from tumor inoculation relative to control; method in brief: as §1
[6] = Antitumor activity against mouse TLX5 cells allografted in CBA/LAC mouse assessed as increase in life span at 5 mg/kg, ip from day 3 to 7 from tumor inoculation relative to control; method in brief: as §1
[7] = Antitumor activity against mouse TLX5 cells allografted in CBA/LAC mouse assessed as increase in life span at 2.5 mg/kg, ip from day 3 to 7 from tumor inoculation relative to control; method in brief: as §1
[8] = Antitumor activity against mouse TLX5 cells allografted in CBA/LAC mouse assessed as increase in life span at 12.5 mg/kg, ip from day 3 to 7 from tumor inoculation relative to control; method in brief: as §1
[9] = Antitumor activity against mouse TLX5 cells allografted in CBA/LAC mouse assessed as increase in life span at 200 mg/kg, ip from day 3 to 7 from tumor inoculation relative to control; method in brief: as §1
[10] = Antitumor activity against mouse TLX5 cells allografted in CBA/LAC mouse assessed as increase in life span at 25 mg/kg, ip from day 3 to 7 from tumor inoculation relative to control; method in brief: as §1
[11] = Antitumor activity against mouse TLX5 cells allografted in CBA/LAC mouse assessed as increase in life span at 100 mg/kg, ip from day 3 to 7 from tumor inoculation relative to control; method in brief: as §1
[12] = Antitumor activity against mouse TLX5 cells allografted in CBA/LAC mouse assessed as increase in life span at 400 mg/kg, ip from day 3 to 7 from tumor inoculation relative to control; method in brief: as §1
[13] = Antitumor activity against mouse TLX5 cells allografted in CBA/LAC mouse assessed as increase in life span at 50 mg/kg, ip from day 3 to 7 from tumor inoculation relative to control; method in brief: as §1
[14] = Antitumor activity against mouse TLX5 cells allografted in CBA/LAC mouse assessed as increase in life span at 6.25 mg/kg, ip from day 3 to 7 from tumor inoculation relative to control; method in brief: as §1
[15] = Antitumor activity against mouse TLX5 cells allografted in CBA/LAC mouse assessed as increase in life span at 3.12 mg/kg, ip from day 3 to 7 from tumor inoculation relative to control; method in brief: as §1
[16] = Antitumor activity against mouse TLX5 cells allografted in CBA/LAC mouse assessed as increase in life span at 800 mg/kg, ip from day 3 to 7 from tumor inoculation relative to control; method in brief: as §1

Row | SMILES | ILS at 40 mg/kg [1] [%] | ILS at 20 mg/kg [2] [%] | ILS at 80 mg/kg [3] [%] | ILS at 160 mg/kg [4] [%] | ILS at 10 mg/kg [5] [%] | ILS at 5 mg/kg [6] [%] | ILS at 2.5 mg/kg [7] [%] | ILS at 12.5 mg/kg [8] [%] | ILS at 200 mg/kg [9] [%] | ILS at 25 mg/kg [10] [%] | ILS at 100 mg/kg [11] [%] | ILS at 400 mg/kg [12] [%] | ILS at 50 mg/kg [13] [%] | ILS at 6.25 mg/kg [14] [%] | ILS at 3.12 mg/kg [15] [%] | ILS at 800 mg/kg [16] [%]
1 | CN(C)/N=N/c1ccc(C(=O)NN)cc1 | 57 | 55 | 44 | -46 | 59 |  |  |  |  |  |  |  |  |  |  | 
2 | CCCN(CCC)NC(=O)c1ccc(/N=N/N(C)C)cc1 | -32 | 20 |  |  | 0 | -3.7 | -3.7 |  |  |  |  |  |  |  |  | 
3 | CCCNC(=O)NNC(=O)c1ccc(/N=N/N(C)C)cc1 |  |  |  |  |  |  |  | -1 | 49 | 10 | 44 | -44 | 61 |  |  | 
4 | CCNC(=S)NNC(=O)c1ccc(/N=N/N(C)C)cc1 |  |  |  |  |  |  |  | -1 | -31 | 16 | 55 |  | 18 |  |  | 
5 | CN(C)/N=N/c1ccc(C(=O)N=[N+]=[N-])cc1 |  |  |  |  |  |  |  | 4.6 | -72 | 21 | 51 |  | 46 | -1 |  | 
6 | CN(C)/N=N/c1ccc(C(=O)Nn2cnnc2)cc1 |  |  |  |  |  |  |  | -1 | 28 | 32 | 49 | -14 | 47 |  |  | 
7 | CN(C)/N=N/c1ccc(S(=O)(=O)Nn2cnnc2)cc1 |  |  |  |  |  |  |  | 0.9 | 16 | 4.6 | 4.6 | 14 | 0.9 |  |  | 
8 | CN(C)/N=N/c1ccc(S(=O)(=O)N(C)C)cc1 |  |  |  |  |  |  |  | 0 | -36 | 7.5 | 34 |  | 9.4 |  |  | 
9 | CN(C)/N=N/c1ccc(S(=O)(=O)N(CCCl)CCCl)cc1 |  |  |  |  |  |  |  | -1 |  | 0 | -3.7 |  | 2.9 | -3.7 | -3.7 | 
10 | COc1ccc(/C=N/NC(=O)c2ccc(/N=N/N(C)C)cc2)c(OC)c1 |  |  |  |  |  |  |  | 1.9 | 35 | 19 | 52 | -33 | 48 |  |  | 
11 | CCOc1ccc(/C=N/NC(=O)c2ccc(/N=N/N(C)C)cc2)cc1 |  |  |  |  |  |  |  | 0 | 65 | 13 | 50 | 63 | 29 |  |  | 
12 | CN(C)/N=N/c1ccc(C(=O)N/N=C/c2ccccc2)cc1 |  |  |  |  |  |  |  | 26 | 1.8 | 24 | 36 | -26 | 49 |  |  | 
13 | CN(C)/N=N/c1ccc(C(=O)N/N=C/c2ccc(Cl)cc2)cc1 |  |  |  |  |  |  |  | 4.6 | 51 | 14 | 44 | -23 | 40 |  |  | 
14 | CN(C)/N=N/c1ccc(C(=O)N/N=C/c2ccc(Br)cc2)cc1 |  |  |  |  |  |  |  | 7.6 | 60 | 21 | 52 | -35 | 52 |  |  | 
15 | CN(C)/N=N/c1ccc(C(=O)N/N=C/c2ccc(I)cc2)cc1 |  |  |  |  |  |  |  | 11 | -38 | 15 | 54 |  | 40 |  |  | 
16 | CN(C)/N=N/c1ccc(C(=O)N/N=C/c2ccccc2[N+](=O)[O-])cc1 |  |  |  |  |  |  |  | 44 | 57 | 40 | 51 | 59 | 49 |  |  | 
17 | CN(C)/N=N/c1ccc(C(=O)N/N=C/c2ccc([N+](=O)[O-])cc2)cc1 |  |  |  |  |  |  |  | -1 | 26 | -1 | 16 | 20 | 8.7 |  |  | 
18 | CCO/C=N/NC(=O)c1ccc(/N=N/N(C)C)cc1 |  |  |  |  |  |  |  | 13 |  | 30 | -27 |  | 43 |  |  | 
19 | CN(C)/N=N/c1ccc(C(=O)NNC(O)c2ccc([N+](=O)[O-])cc2)cc1 (stereo not drawn) |  |  |  |  |  |  |  |  | 83 | 6.5 | 74 | 71 | 12 |  |  | 44
20 | CN(C)/N=N/c1ccc(C(N)=O)cc1 |  |  |  |  |  |  |  | 14 | 3.9 | 55 | 47 | -61 | 51 |  |  | 
